The values below come from ChEMBL document CHEMBL1148435, “N,N-dialkyl-4-[(8-azabicyclo[3.2.1]-oct-3-ylidene)phenylmethyl]benzamides, potent, selective delta opioid agonists” (Bioorg Med Chem Lett, 2004).

For one test, the target named is Mu-type opioid receptor (Homo sapiens, UniProt P35372). Briefly: Binding affinity for mu opioid receptor.
In test [1] the target is T1, Delta-type opioid receptor (Homo sapiens, UniProt P41143). Briefly: Binding affinity for delta opioid receptor.
The target in test [2] is T1, Delta-type opioid receptor. Briefly: Efficacy relative to stimulation of [35S]GTP-gamma-S, binding by SNC80 was calculated for human delta opioid receptor. The format is functional.
Test [3] has as its target T1, Delta-type opioid receptor. Briefly: Effective concentration against stimulation of [35S]GTP-gamma-S, binding in CHO cells transfected with the human opioid receptor delta 1. In kind it is functional, cell-based. The method in brief:
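Agonist function was read as compound-stimulated [35S]GTPγS binding in CHO cells transfected with the human δ opioid receptor. The method was adapted from one used for bradykinin receptor signal transduction.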
In general terms: Binding of GTPγS marks nucleotide exchange on a G protein.

The next test deals with Mus musculus. Briefly: Antinociceptive activity was assessed using the mouse abdominal irritant test (MAIT), at a dose of 150 uM/Kg (po). In kind it is functional, Abdomen. An outline of the steps: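 Mice were dosed orally, 15 mice per compound, in the abdominal irritant test for antinociception, and watched for convulsions.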

Chain of Mu-type opioid receptor (P35372 whole entry): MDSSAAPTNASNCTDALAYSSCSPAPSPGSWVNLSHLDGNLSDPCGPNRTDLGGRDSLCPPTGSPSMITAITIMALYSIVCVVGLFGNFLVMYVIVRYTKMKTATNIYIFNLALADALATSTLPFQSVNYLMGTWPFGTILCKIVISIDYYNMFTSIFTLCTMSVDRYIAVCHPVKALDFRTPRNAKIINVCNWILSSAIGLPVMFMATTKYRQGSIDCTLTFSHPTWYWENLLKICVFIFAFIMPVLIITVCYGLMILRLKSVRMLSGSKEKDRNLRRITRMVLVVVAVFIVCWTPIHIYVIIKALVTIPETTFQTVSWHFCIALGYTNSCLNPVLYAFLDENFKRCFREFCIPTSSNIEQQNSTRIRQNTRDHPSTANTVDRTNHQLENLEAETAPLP
T1 sequence (P41143 whole entry): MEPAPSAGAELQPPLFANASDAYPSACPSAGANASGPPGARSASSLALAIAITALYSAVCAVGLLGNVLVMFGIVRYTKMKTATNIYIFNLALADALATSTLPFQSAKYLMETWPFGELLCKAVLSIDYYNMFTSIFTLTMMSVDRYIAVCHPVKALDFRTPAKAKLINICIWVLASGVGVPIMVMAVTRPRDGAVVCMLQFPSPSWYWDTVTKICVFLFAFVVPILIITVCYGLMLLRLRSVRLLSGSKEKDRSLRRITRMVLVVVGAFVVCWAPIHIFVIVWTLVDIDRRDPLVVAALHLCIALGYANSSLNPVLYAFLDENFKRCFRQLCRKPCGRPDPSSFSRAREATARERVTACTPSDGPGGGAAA

For the compound `CCN(CC)C(=O)c1ccc(/C(=C2/C[C@H]3CC[C@@H](C2)N3)c2ccccc2)cc1`, the Ki – broadly, the equilibrium dissociation constant of an inhibitor or competing ligand from its target – was determined as 2310 nM at Mu-type opioid receptor and 0.36 nM in test [1]. The Relative efficacy in test [2] is 1. Besides, the EC50 (commonly the concentration at which the effect is half-maximal) in test [3] was 53 nM. The Inhibition – broadly, the relative decrease from the control value, in per cent – in the test with Mus musculus was 86.7%.

For the compound `CC(C)N(C(=O)c1ccc(C(=C2CC3CCC(C2)N3CCc2ccccc2)c2ccccc2)cc1)C(C)C`, the Ki was 103 nM on Mu-type opioid receptor and 49 nM in test [1]. Moreover, the Relative efficacy in test [2] is 0.92. For the same compound, the midpoint of the response in test [3], the EC50, lay at 5040 nM.

Turning to `CCN(CC)C(=O)c1ccc(C(=C2CC3CCC(C2)N3CCOc2ccccc2)c2ccccc2)cc1`, the Ki came to 630 nM on Mu-type opioid receptor and 0.38 nM in test [1]. Further, the Relative efficacy in test [2] is 0.84. Also, the midpoint of the response in test [3], the EC50, lay at 623 nM.

As for `COCCN(CCOC)C(=O)c1ccc(C(=C2CC3CCC(C2)N3CCc2ccccc2)c2ccccc2)cc1`, the Ki at Mu-type opioid receptor amounted to 294 nM; in test [1], 16.6 nM. For the same compound, the Relative efficacy in test [2] was 0.71. The response in test [3] was half-maximal at 403 nM (EC50).

As to `O=C(c1ccc(C(=C2CC3CCC(C2)N3CCc2ccccc2)c2ccccc2)cc1)N1CCOCC1`, the Ki was 237 nM at Mu-type opioid receptor and 35.2 nM in test [1]. Moreover, the Relative efficacy in test [2] was 0.76. The same compound came in with an EC50 in test [3] of 350 nM.

Take `CC1CCCC(C)N1C(=O)c1ccc(/C(=C2\C[C@H]3CC[C@@H](C2)N3CCc2ccccc2)c2ccccc2)cc1` (stereo partly specified): the values for the Ki (at Mu-type opioid receptor; in test [1]) were 571 nM and 11 nM, respectively. Also, the response in test [3] was half-maximal at 10000 nM (EC50).

Regarding `CCN(CC)C(=O)c1ccc(/C(=C2/C[C@H]3CC[C@@H](C2)N3CCc2ccccc2)c2ccccc2)cc1`, the Ki was determined as 317 nM at Mu-type opioid receptor and 42.1 nM in test [1]. Further, in test [2], the Relative efficacy is 0.88. This compound had an EC50 in test [3] of 1390 nM. This compound also yielded an Inhibition in the test on Mus musculus of 90%.

Regarding `CCN(CC)C(=O)c1ccc(/C(=C2/C[C@H]3CC[C@@H](C2)N3C)c2ccccc2)cc1`, the Ki was determined as 9730 nM on Mu-type opioid receptor and 4.5 nM in test [1]. Further, in test [2], the Relative efficacy was 0.85. The EC50 in test [3] was 149 nM. The compound also registered an Inhibition in the test with Mus musculus of 90%.

As to `CCN(CC)C(=O)c1ccc(C(=C2CC3CCC(C2)N3CCCc2ccccc2)c2ccccc2)cc1`, the Ki was 104 nM at Mu-type opioid receptor and 0.56 nM in test [1]. Further, the Relative efficacy in test [2] was 0.88. In test [3], the response was half-maximal at 112 nM (EC50). The compound further gave an Inhibition with Mus musculus of 13.3%.

Turning to `CCN(CC)C(=O)c1ccc(C(=C2CC3CCC(C2)N3CCc2ccc(F)cc2)c2ccccc2)cc1`, the Ki on Mu-type opioid receptor was 393 nM; in test [1], 2.62 nM. Further, in test [2], the Relative efficacy was 0.76. In test [3], this compound registered an EC50 of 27 nM. This compound displayed an Inhibition in the test with Mus musculus of 26.7%.

In the case of `CCN(CC)C(=O)c1ccc(C(=C2CC3CCC(C2)N3C)c2ccc(OC)cc2)cc1`, the values for the Ki (at Mu-type opioid receptor; in test [1]) were 1500 nM and 3.5 nM, respectively. For the same compound, the Relative efficacy in test [2] was 0.85. Also, the EC50 in test [3] was determined as 27 nM.

In the case of `CCN(CC)C(=O)c1ccc(/C(=C2\C[C@H]3CC[C@@H](C2)N3CCc2ccccc2)c2ccccc2)cc1`, the values for the Ki (on Mu-type opioid receptor; in test [1]) were 72.3 nM and 0.24 nM, respectively. For the same compound, in test [2], the Relative efficacy was 0.82. In test [3], this compound had an EC50 of 34 nM. The compound further displayed an Inhibition in the test with Mus musculus of 100%.

For `CCN(CC)C(=O)c1ccc(C(=C2CC3CCC(C2)N3C)c2ccc(O)cc2)cc1`, the Ki on Mu-type opioid receptor came out at 194 nM; in test [1] it was 1.89 nM. Moreover, the Relative efficacy in test [2] is 0.86. The EC50 in test [3] came to 9 nM.

Regarding `CCN(CC)C(=O)c1ccc(C(=C2CC3CCC(C2)N3CC(=O)c2ccccc2)c2ccccc2)cc1`, the figures for the Ki (at Mu-type opioid receptor; in test [1]) were 9640 nM and 6.31 nM, respectively. Moreover, the Relative efficacy in test [2] is 0.68. In test [3], this compound displayed a concentration giving a half-maximal response (EC50) of 173 nM.

`CCN(CC)C(=O)c1ccc(C(=C2CC3CCC(C2)N3C)c2cccc(OC)c2)cc1`: the inhibition constant (Ki) on Mu-type opioid receptor is 693 nM; in test [1] it was 5.9 nM. In addition, in test [2], the Relative efficacy was 0.87. Further, the EC50 in test [3] turned out to be 65 nM.

Consider `CCN(CC)C(=O)c1ccc(C(=C2CC3CCC(C2)N3Cc2ccc3c(c2)OCO3)c2ccccc2)cc1`, for which the Ki on Mu-type opioid receptor worked out at 22.4 nM; in test [1] it was 0.01 nM. The EC50 in test [3] was 0.2 nM. This compound also came in with an Inhibition in the test on Mus musculus of 40%.

As for `C=CCN1[C@@H]2CC[C@H]1C/C(=C(\c1ccccc1)c1ccc(C(=O)N(CC)CC)cc1)C2`, the results for the Ki (on Mu-type opioid receptor; in test [1]) were 322 nM and 0.025 nM, respectively. Further, in test [2], the Relative efficacy was 1.05. The compound further showed an EC50 in test [3] of 0.5 nM. Besides, the Inhibition with Mus musculus was found to be 100%.

As for `CCN(CC)C(=O)c1ccc(C(=C2CC3CCC(C2)N3CCc2ccccc2)c2cccc(OC)c2)cc1`, the Ki at Mu-type opioid receptor was found to be 417 nM; in test [1] it was 1.36 nM. The Relative efficacy in test [2] was 0.8. This compound also returned an EC50 in test [3] of 218 nM.

`CCCN1C2CCC1CC(=C(c1ccccc1)c1ccc(C(=O)N(CC)CC)cc1)C2`: the Ki stood at 289 nM on Mu-type opioid receptor and 0.39 nM in test [1]. The Relative efficacy in test [2] was 0.87. Also, a half-maximal response in test [3] (EC50) required 43 nM. In the test on Mus musculus, this compound showed an Inhibition of 93.3%.

Regarding `C=C(C)CN(CC)C(=O)c1ccc(/C(=C2\C[C@H]3CC[C@@H](C2)N3CCc2ccccc2)c2ccccc2)cc1`, the inhibition constant Ki at Mu-type opioid receptor is 229 nM; in test [1], 2.94 nM. In test [2], the Relative efficacy is 0.9. This compound displayed an EC50 in test [3] of 1080 nM. This compound had an Inhibition in the test on Mus musculus of 33%.

In the case of `C=CCN1[C@@H]2CC[C@H]1C/C(=C(/c1ccccc1)c1ccc(C(=O)N(CC)CC)cc1)C2`, the figures for the Ki (on Mu-type opioid receptor; in test [1]) were 4400 nM and 0.32 nM, respectively. For the same compound, the Relative efficacy in test [2] is 0.83. Further, a half-maximal response in test [3] (EC50) required 177 nM. The compound also gave an Inhibition in the test on Mus musculus of 100%.

In the case of `CCN(CC)C(=O)c1ccc(C(=C2CC3CCC(C2)N3)c2ccc(O)cc2)cc1`, the inhibitory constant (Ki) at Mu-type opioid receptor is 442 nM; in test [1] it was 0.58 nM. Besides, the Relative efficacy in test [2] was 0.96. The same compound returned an EC50 in test [3] of 5 nM. In the test on Mus musculus, this compound yielded an Inhibition of 26.7%.

Take `CCN(CC)C(=O)c1ccc(/C(=C2\C[C@H]3CC[C@@H](C2)N3C)c2ccccc2)cc1`: the Ki on Mu-type opioid receptor was 2910 nM; in test [1], 5.7 nM. The Relative efficacy in test [2] is 0.87. The compound also showed an EC50 in test [3] of 153 nM. In the test with Mus musculus, the Inhibition turned out to be 80%.

On to `CCN(CC)C(=O)c1ccc(/C(=C2\C[C@H]3CC[C@@H](C2)N3)c2ccccc2)cc1`, for which the Ki came out at 855 nM on Mu-type opioid receptor and 0.023 nM in test [1]. Further, the Relative efficacy in test [2] is 1.02. This compound gave an EC50 in test [3] of 1.8 nM. The Inhibition with Mus musculus was 86.7%.

For the compound `CCN(CC)C(=O)c1ccc(C(=C2CC3CCC(C2)N3CCc2cccs2)c2ccccc2)cc1`, the results for the Ki (at Mu-type opioid receptor; in test [1]) were 1280 nM and 13.1 nM, respectively. Also, the Relative efficacy in test [2] was 0.78. In test [3], a half-maximal effect (EC50) was put at 1350 nM.

As to `O=C(c1ccc(C(=C2CC3CCC(C2)N3CCc2ccccc2)c2ccccc2)cc1)N1CCCC1`, the Ki on Mu-type opioid receptor was determined as 276 nM; in test [1] it was 24.1 nM. The Relative efficacy in test [2] was 0.86. In addition, it took 1460 nM to reach a half-maximal effect in test [3] (EC50).

As for `CCN(CC)C(=O)c1ccc(C(=C2CC3CCC(C2)N3CCc2c[nH]c3ccccc23)c2ccccc2)cc1`, the Ki stood at 337 nM at Mu-type opioid receptor and 3.48 nM in test [1]. Moreover, the Relative efficacy in test [2] was 0.91. The EC50 in test [3] was determined as 16 nM.

With `CCN(CC)C(=O)c1ccc(C(=C2CC3CCC(C2)N3CCC2CCCCC2)c2ccccc2)cc1`, the values for the Ki (at Mu-type opioid receptor; in test [1]) were 451 nM and 1.36 nM, respectively. For the same compound, the Relative efficacy in test [2] is 0.92. This compound displayed an EC50 in test [3] of 228 nM.

For `CCN(CC)C(=O)c1ccc(C(=C2CC3CCC(C2)N3C)c2cccc(O)c2)cc1`, the Ki is 727 nM on Mu-type opioid receptor and 0.6 nM in test [1]. Besides, the Relative efficacy in test [2] was 0.87. In test [3], the EC50 was 3 nM.

In the case of `CCCN(CCC)C(=O)c1ccc(C(=C2CC3CCC(C2)N3CCc2ccccc2)c2ccccc2)cc1`, the Ki at Mu-type opioid receptor was 644 nM; in test [1] it was 7.39 nM. Further, the Relative efficacy in test [2] was 0.82. Further, the EC50 in test [3] was 3560 nM.

For the compound `CCN(CCO)C(=O)c1ccc(C(=C2CC3CCC(C2)N3CCc2ccccc2)c2ccccc2)cc1`, the figures for the Ki (on Mu-type opioid receptor; in test [1]) were 291 nM and 3.2 nM, respectively. For the same compound, the Relative efficacy in test [2] was 0.77. Moreover, in test [3], the EC50 was 548 nM.
